Active and inactive are the calls of the source. No cut-off for these calls is given here.

Format in all cases: cell-based
Test [1] addresses von Hippel-Lindau disease tumor suppressor-SARS-Cov-2 polyprotein (Severe acute respiratory syndrome coronavirus 2, UniProt P40337+P0DTD1). Description: (§1) PROTAC activity at human VHL/FLAG-nsp4-tagged SARS CoV-2 MPro overexpressed in HEK293T cells assessed as protein degradation pretreated for 2 hrs followed by viral protein transfection measured after 24 hrs by Western blot analysis. Put shortly: (§2)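 293T cells pretreated 2 h with compound (1–25 µM) or 0.1% DMSO, then transfected with FLAG-nsp4-Mpro plasmid and kept 24 h with compound. Western blot for Mpro with β-actin loading control. Densitometry from 2–3 independent experiments; DC50 by nonlinear regression, plus % degradation at the top concentration.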
A general note: A western blot detects proteins with antibodies after separation by electrophoresis.

For test [2], the target named is Replicase polyprotein 1ab (Severe acute respiratory syndrome coronavirus 2) (UniProt P0DTD1). Description: Effect on catalytic activity of FLAG-nsp4-tagged SARS CoV-2 MPro overexpressed in HEK293T cells pretreated for 2 hrs followed by viral protein transfection measured after 24 hrs by Western blot analysis. The note with it: time 26.0 hrs. Put shortly:
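293T cells pretreated 2 h, then transfected with FLAG-nsp4-Mpro plasmid and kept 24 h with compound. Western blot with anti-Mpro antibody reads cleavage: release of ~34 kDa mature Mpro versus the uncleaved upper band.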

Test [3] has the same target. Description: Effect on catalytic activity of FLAG-nsp4-tagged SARS CoV-2 MPro overexpressed in HEK293T cells by FRET assay.
Test [4] deals with T1, von Hippel-Lindau disease tumor suppressor-SARS-Cov-2 polyprotein (Severe acute respiratory syndrome coronavirus 2) (UniProt P40337+P0DTD1). The test can be described thus: PROTAC activity at human VHL/FLAG-nsp4-tagged SARS CoV-2 MPro overexpressed in HEK293T cells assessed as protein degradation at 25 uM pretreated for 2 hrs followed by viral protein transfection measured after 24 hrs by Western blot analysis relative to control. Particulars: time 26.0 hrs. Put shortly: as §2
T1 sequence (P40337 whole entry, looked up, other chains not shown): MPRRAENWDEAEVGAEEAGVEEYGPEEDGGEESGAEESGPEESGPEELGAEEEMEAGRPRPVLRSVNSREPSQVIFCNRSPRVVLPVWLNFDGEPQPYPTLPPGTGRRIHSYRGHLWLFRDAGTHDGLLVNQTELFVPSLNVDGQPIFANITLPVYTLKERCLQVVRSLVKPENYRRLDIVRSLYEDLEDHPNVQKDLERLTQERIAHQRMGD

In test [5] the target is T1, von Hippel-Lindau disease tumor suppressor-SARS-Cov-2 polyprotein (Severe acute respiratory syndrome coronavirus 2). The test can be described thus: PROTAC activity at human VHL/FLAG-nsp4-tagged SARS CoV-2 MPro overexpressed in HEK293T cells assessed as protein degradation at 25 uM pretreated for 2 hrs followed by viral protein transfection measured after 24 hrs in presence of VH298 by Western blot analysis. The note with it: time 26.0 hrs. In short, it runs like this:
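293T cells pretreated with compound at 25 µM, with or without 50 µM VHL inhibitor VH298. Cells then transfected to express FLAG-nsp4-Mpro and collected 24 h post-transfection. Mpro detected by Western blot, β-actin as loading control.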

Test [6] has the same target. Description: PROTAC activity at human VHL/FLAG-nsp4-tagged SARS CoV-2 MPro overexpressed in HEK293T cells assessed as protein degradation at 25 uM pretreated for 2 hrs followed by viral protein transfection measured after 24 hrs by Western blot analysis. Particulars: time 26.0 hrs. Put shortly: as §2
For test [7] the target is unchanged. The test is described as §1. The note with it: time 26.0 hrs. In short, it runs like this: as §2

von Hippel-Lindau disease tumor suppressor-SARS-Cov-2 polyprotein, sequence (P40337 whole entry, other chains not shown): as the sequence (P40337 whole entry, looked up, other chains not shown) above

In general, DC50 refers to the midpoint of the concentration-degradation curve. Turning to `COc1ccc2c(c1)c(CC(=O)N1CCN(CC(=O)N[C@H](C(=O)N3C[C@H](O)C[C@H]3C(=O)N[C@@H](C)c3ccc(-c4scnc4C)cc3)C(C)(C)C)CC1)c(C)n2C(=O)c1ccc(Cl)cc1`, the DC50 in test [1] was found to be 7.3 µM. For the same compound, the result in test [2], in test [3] and in test [5] was inactive. In test [4], the Activity amounted to 72%.
`COc1ccc2c(c1)c(CC(=O)NCCN1CCN(C(=O)CCC(=O)N[C@H](C(=O)N3C[C@@H](O)C[C@H]3C(=O)N[C@@H](C)c3ccc(-c4scnc4C)cc3)C(C)(C)C)CC1)c(C)n2C(=O)c1ccc(Cl)cc1`: in test [6], the result was inactive.
As to `COc1ccc2c(c1)c(CC(=O)NCCN1CCN(C(=O)CCC(=O)N[C@H](C(=O)N3C[C@H](O)C[C@H]3C(=O)N[C@@H](C)c3ccc(-c4scnc4C)cc3)C(C)(C)C)CC1)c(C)n2C(=O)c1ccc(Cl)cc1`, the DC50 in test [1] is 18.1 µM. Further, the outcome in test [2], in test [3] and in test [5] was inactive. Also, in test [4], the Activity came to 67%.
On to `COc1ccc2c(c1)c(CC(=O)NCCCCCCC(=O)N[C@H](C(=O)N1C[C@H](O)C[C@H]1C(=O)N[C@@H](C)c1ccc(-c3scnc3C)cc1)C(C)(C)C)c(C)n2C(=O)c1ccc(Cl)cc1`, for which the Activity result in test [7] was “Dose-Dependent Effect”. Besides, the result in test [2] and in test [3] was inactive.

Values taken from ChEMBL document CHEMBL5512625, “Design, synthesis, and biological evaluation of first-in-class indomethacin-based PROTACs degrading SARS-CoV-2 main protease and with broad-spectrum antiviral activity” (Eur J Med Chem, 2024).
